Series [1] has as its system CXCR4-positive MDA-MB-231 human breast cancer cells. Briefly: Matrigel invasion assay induced by CXCR4/CXCL12-mediated interaction. The series is classed as cell-based. To be noted: MDA-MB-231, 22 h, read-out: Inhibition of cell invasion. The method in brief: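 MDA-MB-231 cells were pre-mixed with test compound (100 nM) and seeded in the upper well of a Matrigel-coated chamber in serum-free medium. The lower well held CXCL12α (200 ng/mL) as chemoattractant. After 22 h in a humidified incubator, non-invading cells were swabbed off, and invading cells on the filter underside were methanol-fixed and H&E-stained. Percent invasion came from counts of stained cells.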

A short description of series [2]: Carrageenan-induced paw inflammation suppression test. The series is classed as in vivo. To be noted: mouse paw after treatment with IIIm.
The subject of a further series is MDA-MB-231. Briefly: Cytotoxicity, cell viability. The series is classed as cell-based, human. Particulars: concentrations as high as 100 μM, 24 h treatment. The method in brief: (§1)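 Cells were seeded at 3000 cells/well and held 24 h at 37 °C in a CO2 incubator. They were then exposed to the test compound for 24 h at 37 °C. MTT-type tetrazolium reagent (CellTiter 96AQ) was added for a further 2 h, and absorbance was read at 490 nm.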

The test system of the next series is SKBR3. Briefly: Cytotoxicity, cell viability. The series is classed as cell-based, human. Particulars: concentrations as high as 100 μM, 24 h treatment. The method in brief:
as §1

The next series has as its system MCF-10A. Briefly: Cytotoxicity, cell viability. The series is classed as cell-based, human. Particulars: concentrations as high as 100 μM, 24 h treatment. The method in brief:
as §1

Another series addresses CXCR4 (Homo sapiens, UniProt P61073). The series is classed as binding. Particulars: fold loss of affinity vs RB-108.

As usually defined, the inhibition is the percentage by which the read-out fell short of the control.

Chain of CXCR4 (P61073 whole entry): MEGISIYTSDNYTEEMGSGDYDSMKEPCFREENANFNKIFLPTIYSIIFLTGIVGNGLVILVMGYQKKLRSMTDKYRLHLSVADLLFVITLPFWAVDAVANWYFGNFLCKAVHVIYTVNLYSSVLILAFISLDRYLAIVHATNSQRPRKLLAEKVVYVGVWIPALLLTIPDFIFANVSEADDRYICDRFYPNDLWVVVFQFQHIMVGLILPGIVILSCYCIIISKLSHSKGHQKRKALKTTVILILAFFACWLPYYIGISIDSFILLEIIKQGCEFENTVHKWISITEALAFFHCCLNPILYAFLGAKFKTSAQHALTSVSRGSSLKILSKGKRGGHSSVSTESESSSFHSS

Turning to `c1cc(CN2CCCNCCNCCCNCC2)ccc1CN1CCCNCCNCCCNCC1` [AMD3100], the inhibition at 0.1 µM in series [1] amounted to 55%.

Turning to `O=C(NCc1ccc(CNS(=O)(=O)c2ccc3c(c2)CCO3)cc1)c1ccc(F)cc1` [IIIm, 4-Fluoro-N-(4-(((2,3-dihydrobenzofuran)-5-sulfonamido)methyl)benzyl)benzamide], the “Number of inflammatory cells accumulated in the paw tissue (histological analysis, H&E)” value in series [2] is listed as “markedly decreased”. Further, the “Inhibition of proliferation (cytotoxicity)” value in the series on MDA-MB-231, with SKBR3 and in the series on MCF-10A was “did not inhibit the proliferation” in each case.

Consider `Cc1ccc(S(=O)(=O)NCc2ccc(CNC(=O)c3ccc(F)cn3)cc2)cc1` [Ia, 5-Fluoro-N-(4-(((4-methylphenyl)sulfonamido)methyl)benzyl)picolinamide], for which the “EC reduced compared with RB-108” value on CXCR4 was “more than 1000 fold”.

`Cc1ccc(S(=O)(=O)NCc2ccc(CNC(=O)c3ccc(F)nc3)cc2)cc1` [Ib, 6-Fluoro-N-(4-(((4-methylphenyl)sulfonamido)methyl)benzyl)nicotinamide]: the “EC reduced compared with RB-108” value on CXCR4 is listed as “more than 1000 fold”.
